Screening data as filed in PubChem.
This is a sample that favours compounds with a hit; in the whole collection about 2.8% have one here.
mABHD4 FP: ABHD4 inhibitors, primary screen, biochemical, fluorescence polarization, mouse. purified mABHD4, FP-Rh probe fluorescence polarization. inhibition, % at 8.92 µM. 370,000 compounds, 0.54% hits. AID 720543, 2013;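 active means inhibition exceeding the mean over every tested compound plus 3 SD, cut at about 30% in these data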;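 further: 0% = plate median of compound wells and 100% = S159A mutant with DMSO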
Target sequence (Q8VD66 whole entry, looked up): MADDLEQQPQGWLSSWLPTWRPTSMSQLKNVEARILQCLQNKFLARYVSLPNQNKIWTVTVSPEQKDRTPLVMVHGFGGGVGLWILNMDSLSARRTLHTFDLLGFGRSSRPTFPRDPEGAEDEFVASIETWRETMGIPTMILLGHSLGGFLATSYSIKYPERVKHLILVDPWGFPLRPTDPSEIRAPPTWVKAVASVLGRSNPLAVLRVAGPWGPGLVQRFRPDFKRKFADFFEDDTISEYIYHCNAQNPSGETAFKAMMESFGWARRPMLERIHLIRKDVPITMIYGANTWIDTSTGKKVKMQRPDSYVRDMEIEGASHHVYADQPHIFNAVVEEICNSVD
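System: mouse ABHD4 enzyme, wild type / Medium: HEPES pH 7.0, NaCl, Pluronic buffer / Reagent: FP-Rh activity-based fluorescent probe / Control set: S159A mutant high control, sample median low control / Detection: fluorescence polarization with parallel and perpendicular emission, 525/598 nm / Schedule: 45 min + 60 min at 25 °C / Compound dosing: 8.92 µM, single dose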
PAFAH1B2 FP inh: PAFAH1B2 enzyme inhibitors, primary screen, biochemical, fluorescence polarization, human; Platelet-activating factor acetylhydrolase IB subunit alpha2 (Homo sapiens), P68402; recombinant PAFAH1B2, FP-rhodamine activity probe; inhibition, % at 3.39 µM; 340,000 compounds, 1.2% hits;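 active means inhibition above the mean of all tested compounds plus 3 SD, cut at about 24% in these data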;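 further: 0% = enzyme with DMSO and 100% = wells lacking PAFAH1B2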
pPAFAH inh: pPAFAH enzyme inhibitors, primary screen, biochemical, fluorescence polarization, human. 330,000 compounds, 1.5% hits. AID 463082, 2010. recombinant pPAFAH, FP-rhodamine probe fluorescence polarization. Platelet-activating factor acetylhydrolase (Homo sapiens), Q13093. inhibition, % at 3.39 µM;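 active means inhibition above the mean inhibition across the screen plus 3 SD, cut at about 25% in these data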;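 further: inhibitors block binding of the rhodamine activity-based probe so polarization drops; 0% = enzyme with DMSO and 100% = wells lacking pPAFAH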
HTRA1 inh: HTRA1 serine protease inhibitors, primary screen, biochemical, fluorescence polarization, HTS; Q92743; recombinant HTRA1, FP-rhodamine activity-based probe; inhibition, % at 5.96 µM; 340,000 compounds, 0.5% hits; AID 504803, 2011; in the data active means inhibition above about 36%;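 further: 0% = enzyme with DMSO and 100% = wells lacking enzyme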
PAFAH1B3 inh: PAFAH1B3 enzyme inhibitors, primary screen, biochemical, fluorescence polarization, human; Platelet-activating factor acetylhydrolase IB subunit alpha1 (Homo sapiens), Q15102; recombinant PAFAH1B3, FP-rhodamine probe; inhibition, % at 3.39 µM; 340,000 compounds, 0.28% hits; AID 492972, 2010;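 active means inhibition above the screen-wide average of all tested compounds plus 3 SD, cut at about 25% in these data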;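 further: 0% = enzyme with DMSO only and 100% = wells lacking PAFAH1B3 protein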
Target sequence (Q15102 whole entry, looked up): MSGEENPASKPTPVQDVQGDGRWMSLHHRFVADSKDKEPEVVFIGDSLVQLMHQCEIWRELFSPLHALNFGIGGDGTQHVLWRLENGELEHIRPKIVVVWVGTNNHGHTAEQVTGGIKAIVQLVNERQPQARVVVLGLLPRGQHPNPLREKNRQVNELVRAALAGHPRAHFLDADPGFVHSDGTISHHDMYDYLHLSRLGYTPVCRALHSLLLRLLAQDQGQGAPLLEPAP
PAFAH2 inh: PAFAH2 enzyme inhibitors, primary screen, biochemical, fluorescence polarization, human | Platelet-activating factor acetylhydrolase 2, cytoplasmic (Homo sapiens), Q99487 | recombinant PAFAH2, FP-rhodamine activity probe | inhibition, % at 3.39 µM | 340,000 compounds, 0.99% hits | AID 492956, 2010;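 active means inhibition above the mean over all tested compounds plus 3 SD, cut at about 30% in these data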;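 further: inhibitors block probe labeling of enzyme so polarization drops; 0% = enzyme with DMSO and 100% = wells lacking PAFAH2 protein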
Numbers without * were called inactive; . = no result shown.

SMILES	mABHD4 FP	PAFAH1B2 FP inh	pPAFAH inh	HTRA1 inh	PAFAH1B3 inh	PAFAH2 inh
COC1=CC(=O)c2ccccc2C1=O	.	15	0	-1	43*	10
C=CCN1[C@H](C#N)[C@@H](c2ccc(C#Cc3ccccc3OC)cc2)[C@H]1CO	9	.	.	.	.	.
Fc1ccc(-n2cc(-c3ccccc3)c3c(=S)nc[nH]c32)cc1	8	1	30*	-4	2	0
Cc1ccccc1NS(=O)(=O)c1ccc(C(=O)N2CCN(c3ccccn3)CC2)cc1	-5	2	26*	-1	-4	-1
CC1CCC2(CC1)SCC(=O)N2c1ccc(F)cc1 (stereo not drawn)	-16	25*	3	0	-2	-3
COc1cccc([C@@H]2CC=C(C(=O)O)[C@H](c3ccc(F)cc3)N2S(=O)(=O)c2ccc(C)cc2)c1	9	26*	-4	-15	17	-3
CCC(=O)NC1=C(C#N)C2(CCCC2)Cc2ccccc21	4	19	1	3	6	2
CCOC(=O)CCC(NC(=O)c1ccc(NCN2C(=O)c3ccccc3C2=O)cc1)C(=O)OCC (stereo not drawn)	-7	-1	1	-1	0	0
CC(=O)Nc1sc2c(c1-c1nc3ccccc3s1)CNC2	10	.	.	.	.	.
COc1cc(-c2oc3cc(O)cc(O)c3c(=O)c2O[C@@H]2O[C@H](COC3O[C@@H](C)[C@H](O)[C@@H](O)[C@H]3O)[C@@H](O)[C@H](O)[C@H]2O)ccc1O (stereo partly drawn)	-8	4	-4	-4	6	-8
CCOC(=O)C1=C(COC(=O)c2ccc([N+](=O)[O-])s2)NC(=O)NC1C (stereo not drawn)	-7	11	4	36	52*	36*
O=C(Nc1nc(-c2ccco2)c(-c2ccco2)s1)C1CCC1	13	-4	28*	10	4	5
CC1CCC2C(C1)c1sc(=O)[nH]c1SC2(C)C (stereo not drawn)	2	68*	2	-12	5	-2
N#Cc1ccc(CC(=O)c2ccccc2)[nH]c1=O	43*	10	.	28	12	4
Cc1ccc(S(=O)(=O)Nc2ccc(-c3nc4ccc(C)cc4s3)cc2)cc1	-19	-7	26*	-49	-2	-2
CC(=O)Nc1ccc(Br)c2ccccc12	0	3	-2	3	8	7
CCCCCCCCN1C(=O)[C@@H](CC(=O)NCc2ccc(C)o2)C[C@@]2(C(=O)OC)C1=C[C@H](C(C)C)O[C@@H]2C1CC1	-2	.	.	.	.	.
CCOC(=O)c1ccc(NC(=O)C2(c3ccc(Cl)cc3)CCCC2)cc1	-3	29*	-2	-2	-1	-9
CC1CCN(S(=O)(=O)c2ccc(Cl)s2)CC1	3	25*	1	-5	8	-7
COc1cccc([C@H]2NC(=O)C/C=C/[C@@H](C)[C@@H](c3cccc(OC)c3)NC(=O)C/C=C/[C@H]2C)c1	-17	.	.	.	.	.
O=[N+]([O-])c1cccc(/C=N/Nc2nc(NCc3ccccc3)nc(N3CCOCC3)n2)c1O	18	6	25*	-1	11	0
Cc1nnc2ccc(-c3ccc(NS(=O)(=O)c4ccc(Cl)s4)cc3)nn12	6	-2	26*	-4	3	-1
CCCCNC(=O)C[C@@H]1C(=O)N2CCCC3=C2[C@@]1(C(=O)OC)CCCC3	1	.	.	.	.	.
COc1ccccc1NS(=O)(=O)c1cc(NC(=O)Nc2ccc(Cl)cc2Cl)ccc1N1CCCCC1	-6	14	34*	-25	7	-26
Cc1ccc(C2CCC3(CCC(=O)N3CCOC(=O)Nc3cccc(C#N)c3)CC2)cc1 (stereo not drawn)	3	.	.	.	.	.
SMILES	mABHD4 FP	PAFAH1B2 FP inh	pPAFAH inh	HTRA1 inh	PAFAH1B3 inh	PAFAH2 inh
CC1CCN(S(=O)(=O)c2ccc(NC(=O)c3ccncc3)cc2)CC1	-2	29*	-1	-11	14	-3
Cc1cc(C)nc(SCC(=O)N/N=C/c2cccn2-c2ccc(O)cc2)n1	8	28*	5	1	3	10
C[C@H]1[C@@H](NC(=O)c2ccc(Cl)c(C(F)(F)F)c2)CC[C@@]23CCCN2C(=O)CCC[C@@H]13	0	.	.	.	.	.
O=C(NCCCO)Nc1ccc2nc(-c3ccco3)c(-c3ccco3)nc2c1	.	.	62*	.	.	.
CC(/C=N/NC(=O)NC1CCCCC1)=C\c1ccccc1	-2	1	29*	-16	12	0
O=S(=O)(Nc1ccccc1)c1ccc(NS(=O)(=O)c2c(F)cccc2F)cc1	-3	15	28*	-5	6	1
CCOc1ccc(OCCC(=O)OCC(=O)NC2CCCCC2)cc1	-2	7	31*	2	22	7
Cc1ccccc1NC(=O)Cc1nc(COC(=O)C(NC(=O)c2ccccc2C)C(C)C)cs1 (stereo not drawn)	16	3	10	-2	3	5
O=C(N/N=C\c1ccccc1F)c1ccc(-c2ccccc2)cc1	-17	0	.	-13	3	-1
COC(=O)[C@]12C[C@H](CC(=O)NCCCCc3ccccc3)C(=O)N(Cc3ccc(Cl)cc3Cl)C1=C[C@H](C1CCCC1)O[C@@H]2C	-2	.	.	.	.	.
Cc1cccc(S(=O)(=O)Nc2ccc(-c3nc4ccc(C)cc4s3)cc2)c1	-92	-3	33*	-99	19	-29
Cc1cc(Br)ccc1OCCCN1CCC(C(O)(c2ccccc2)c2ccccc2)CC1	20	.	.	.	.	.
CC(=O)Nc1ccc(NC(=O)C(C)c2cccc(C(=O)c3ccccc3)c2)cc1 (stereo not drawn)	-11	3	30*	-5	6	-5
Cc1ccc(N2NC(=O)/C(=C/c3ccc(-c4ccc(Cl)c(C(=O)O)c4)o3)C2=O)cc1	28	0	15	5	5	24
CN(CCc1ccccn1)C(=O)c1ccc2c(c1)ncn2C1CCCCC1	3	.	.	.	.	.
COC(=O)C1=C(CSc2nc3c(cc2C#N)CN(C)CC3)OC(N)=C(C#N)C1c1ccccc1F (stereo not drawn)	.	11	28*	17	9	15
Cc1ccc(CCNC(=O)C2CCC(=O)N2Cc2ccc(F)cc2)cc1 (stereo not drawn)	-3	15	0	6	3	-5
CN(C)S(=O)(=O)c1cccc(-c2nnc(SCCNCCO)n2-c2ccc(F)cc2)c1	31*	0	-1	-10	3	4
CC(C)NC(=O)[C@]1(C#N)CC(=O)N(C)[C@@H]1c1ccccc1	5	.	.	.	.	.
Cc1cc(OCC(=O)Nc2ccc(N3CCCC3)cc2)cc(C)c1Cl	-6	-2	26*	32	0	6
